From ChEMBL document CHEMBL1154853, “New 1,3-oxazolo[4,5-c]quinoline derivatives: synthesis and evaluation of antibacterial and antituberculosis properties” (2010)
≈ marks a conversion by molar mass, not a printed value. Where “and” joins values, the source holds several entries; their conditions need not be identical. Identical values can stand only once.

What was measured:
Format in all cases: functional
[1] = system: Escherichia coli; experiment: Antimicrobial activity against Escherichia coli […] at MIC after 3 to 4 days by disc diffusion method
[2] = system: Klebsiella pneumoniae; experiment: Antimicrobial activity against Klebsiella pneumoniae after 16 to 18 hrs by serial dilution method
Outline: (§1)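 Tube broth dilution: serial drug dilutions in Mueller Hinton broth, pH adjusted to 5.0 with phosphate buffer. A standardized bacterial suspension was inoculated and incubated 16-18 h at 37 °C. MIC was read as the lowest drug concentration with no visible growth. Ciprofloxacin served as the reference.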

[3] = system: Mycobacterium tuberculosis; experiment: Antitubercular activity against Mycobacterium tuberculosis H37Rv after 24 hrs by broth microdilution method
Outline: (§2)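 M. tuberculosis H37Rv grown in Middlebrook 7H9 with 10% OADC, diluted to McFarland 1, 50 µl added to 150 µl fresh medium. Compounds from 2 mg/mL DMF stocks tested at 1, 10 and 100 µg/mL; DMF-only controls. 7 days at 37 °C, then 0.01% resazurin added with 24 h further incubation. MIC = lowest concentration preventing blue-to-pink change.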

[4] = system: Staphylococcus aureus; experiment: Antimicrobial activity against Staphylococcus aureus […] at MIC after 3 to 4 days by disc diffusion method
[5] = system: Staphylococcus aureus; experiment: Antimicrobial activity against Staphylococcus aureus […] after 16 to 18 hrs by serial dilution method; outline: as §1
[6] = system: Klebsiella pneumoniae; experiment: Antimicrobial activity against Klebsiella pneumoniae at MIC after 3 to 4 days by disc diffusion method
[7] = system: Pseudomonas aeruginosa; experiment: Antimicrobial activity against Pseudomonas aeruginosa ATTC 27853 at MIC after 3 to 4 days by disc diffusion method
[8] = system: Mycobacterium tuberculosis; experiment: Antitubercular activity against Mycobacterium tuberculosis H37Rv at MIC after 24 hrs by broth microdilution method; outline: as §2
[9] = system: Escherichia coli; experiment: Antimicrobial activity against Escherichia coli […] after 16 to 18 hrs by serial dilution method; outline: as §1
[10] = system: Pseudomonas aeruginosa; experiment: Antimicrobial activity against Pseudomonas aeruginosa ATTC 27853 after 16 to 18 hrs by serial dilution method; outline: as §1

| SMILES | diameter of the inhibition zone (DIZ) [1] | MIC [2] [µg/mL] | MIC [3] [µg/mL] | diameter of the inhibition zone (DIZ) [4] | MIC [5] [µg/mL] | diameter of the inhibition zone (DIZ) [6] | diameter of the inhibition zone (DIZ) [7] | inhibition (INH) [8] [%] | MIC [9] [µg/mL] | MIC [10] [µg/mL] |
| --- | --- | --- | --- | --- | --- | --- | --- | --- | --- | --- |
| O=C(Nc1ccc(F)cc1)Nc1c(-c2ccc(F)cc2)nc2ccccc2c1O | 24 mm | 6.25 (≈ 16 µM) | 10 (≈ 25.6 µM) | 18 mm | 6.25 (≈ 16 µM) | 16 mm | 17 mm | 95 | 6.25 (≈ 16 µM) | 6.25 (≈ 16 µM) |
| O=C(NCc1ccccc1)Nc1c(-c2ccc(F)cc2)nc2ccccc2c1O | <10 mm | 50 (≈ 129 µM) | 10 (≈ 25.8 µM) | 16 mm | 6.25 (≈ 16.1 µM) | <10 mm | <10 mm | 95 | 50 (≈ 129 µM) | 50 (≈ 129 µM) |
| CCCCCNC(=O)Nc1c(-c2ccc(F)cc2)nc2ccccc2c1O | 20 mm | 50 (≈ 136 µM) | > 100 | <10 mm | 50 (≈ 136 µM) | <10 mm | <10 mm | 0 | 6.25 (≈ 17 µM) | 50 (≈ 136 µM) |
| O=C(Nc1cccc(Cl)c1)Nc1c(-c2ccc(F)cc2)nc2ccccc2c1O | 22 mm | 6.25 (≈ 15.3 µM) | 10 (≈ 24.5 µM) | 18 mm | 6.25 (≈ 15.3 µM) | 20 mm | 20 mm | 95 | 6.25 (≈ 15.3 µM) | 6.25 (≈ 15.3 µM) |
| COc1ccccc1NC(=O)Nc1c(-c2ccc(F)cc2)nc2ccccc2c1O | 21 mm | 6.25 (≈ 15.5 µM) | 1 (≈ 2.48 µM) | 17 mm | 6.25 (≈ 15.5 µM) | 19 mm | 16 mm | 99 | 6.25 (≈ 15.5 µM) | 6.25 (≈ 15.5 µM) |
| O=C(Nc1ccc(F)cc1)Nc1c(-c2cccc(F)c2)nc2ccccc2c1O | 21 mm | 6.25 (≈ 16 µM) | 10 (≈ 25.6 µM) | 20 mm | 6.25 (≈ 16 µM) | 16 mm | 19 mm | 95 | 6.25 (≈ 16 µM) | 6.25 (≈ 16 µM) |
| O=C(NCCc1ccccc1)Nc1c(-c2cccc(F)c2)nc2ccccc2c1O | <10 mm | 50 (≈ 125 µM) | > 100 | <10 mm | 50 (≈ 125 µM) | <10 mm | <10 mm | 0 | 50 (≈ 125 µM) | 50 (≈ 125 µM) |
| Cc1cc(C)cc(NC(=O)Nc2c(-c3ccc(F)cc3)nc3ccccc3c2O)c1 | <10 mm | 50 (≈ 125 µM) | > 100 | <10 mm | 50 (≈ 125 µM) | <10 mm | <10 mm | 0 | 50 (≈ 125 µM) | 50 (≈ 125 µM) |
| O=C(NCc1ccccc1)Nc1c(-c2cccc(F)c2)nc2ccccc2c1O | 21 mm | 6.25 (≈ 16.1 µM) | 10 (≈ 25.8 µM) | 18 mm | 6.25 (≈ 16.1 µM) | 18 mm | 20 mm | 95 | 6.25 (≈ 16.1 µM) | 6.25 (≈ 16.1 µM) |
| O=C(Nc1ccccc1)Nc1c(-c2cccc(F)c2)nc2ccccc2c1O | 20 mm | 6.25 (≈ 16.7 µM) | 10 (≈ 26.8 µM) | 17 mm | 6.25 (≈ 16.7 µM) | 20 mm | 18 mm | 95 | 6.25 (≈ 16.7 µM) | 6.25 (≈ 16.7 µM) |
| N#Cc1cccc(NC(=O)Nc2c(-c3cccc(F)c3)nc3ccccc3c2O)c1 | 23 mm | 6.25 (≈ 15.7 µM) | > 100 | 19 mm | 6.25 (≈ 15.7 µM) | 18 mm | 19 mm | 0 | 6.25 (≈ 15.7 µM) | 6.25 (≈ 15.7 µM) |
| CCCCCNC(=O)Nc1c(-c2cccc(F)c2)nc2ccccc2c1O | 22 mm | 12.5 (≈ 34 µM) | > 100 | 12 mm | 12.5 (≈ 34 µM) | 12 mm | 11 mm | 0 | 6.25 (≈ 17 µM) | 12.5 (≈ 34 µM) |
| COc1ccccc1NC(=O)Nc1c(-c2cccc(F)c2)nc2ccccc2c1O | 22 mm | 6.25 (≈ 15.5 µM) | 1 (≈ 2.48 µM) | 19 mm | 6.25 (≈ 15.5 µM) | 19 mm | 18 mm | 99 | 6.25 (≈ 15.5 µM) | 6.25 (≈ 15.5 µM) |
| CSc1ccc(NC(=O)Nc2c(-c3cccc(F)c3)nc3ccccc3c2O)cc1 | 22 mm | 50 (≈ 119 µM) | > 100 | <10 mm | 50 (≈ 119 µM) | <10 mm | <10 mm | 0 | 6.25 (≈ 14.9 µM) | 50 (≈ 119 µM) |
| COc1ccccc1Nc1nc2c(-c3cccc(F)c3)nc3ccccc3c2o1 | 24 mm | 6.25 (≈ 16.2 µM) | 1 (≈ 2.59 µM) | 21 mm | 6.25 (≈ 16.2 µM) | 21 mm | 21 mm | 99 | 6.25 (≈ 16.2 µM) | 6.25 (≈ 16.2 µM) |
| CSc1ccc(Nc2nc3c(-c4cccc(F)c4)nc4ccccc4c3o2)cc1 | 23 mm | 6.25 (≈ 15.6 µM) | 10 (≈ 24.9 µM) | 20 mm | 6.25 (≈ 15.6 µM) | 22 mm | 20 mm | 95 | 6.25 (≈ 15.6 µM) | 6.25 (≈ 15.6 µM) |
| O=C(O)c1cn(C2CC2)c2cc(N3CCNCC3)c(F)cc2c1=O [CIPROFLOXACIN] | 28 mm and 29 mm | 6.25 (≈ 18.9 µM) | – | 26 mm and 24 mm | – | 25 mm and 22 mm | 31 mm and 25 mm | – | – | – |
| NNC(=O)c1ccncc1 [ISONIAZID] | – | – | 1.5 (≈ 10.9 µM) | – | – | – | – | 95 | – | – |
| CO[C@H]1/C=C/O[C@@]2(C)Oc3c(C)c(O)c4c(O)c(c(/C=N/N5CCN(C)CC5)c(O)c4c3C2=O)NC(=O)/C(C)=C\C=C\[C@H](C)[C@H](O)[C@@H](C)[C@@H](O)[C@@H](C)[C@H](OC(C)=O)[C@@H]1C [RIFAMPIN] | – | – | 0.5 (≈ 0.608 µM) | – | – | – | – | 99 | – | – |
